Measured values reported in ChEMBL document CHEMBL5058577, “EUbOPEN Chemogenomics Library 2 (Multiplex)” (2022).

System: U2OS
Experiment: Multiplex assay against U2OS
Type: toxicity, cell-based
Settings: human
In short: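 Values for tubulin, mitochondrial-mass and membrane-permeability phenotypes are per cents of cells with healthy nuclei. These cells were identified by CellPathfinder machine-learning gating of live cells that had been stained at seeding with Hoechst33342, BioTracker Green Microtubule Cytoskeleton Dye, MitoTracker Red and Annexin V Alexa Fluor 680 and imaged on a CQ1 microscope at 37°C and 5% CO2 after compound addition. The gating first set Hoechst high-intensity objects apart from normal cells, then split normal cells into healthy, pyknosed or fragmented nuclei, and pyknosed cells into mitotic or apoptotic.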

[1] = 12 h, 1 µM, compound concentration 1 uM, replicate 1
[2] = 12 h, 1 µM, compound concentration 1 uM, replicate 2
[3] = 12 h, 10 µM, compound concentration 10 uM, replicate 1
[4] = 12 h, 10 µM, compound concentration 10 uM, replicate 2
[5] = 24 h, 1 µM, compound concentration 1 uM, replicate 1
[6] = 24 h, 1 µM, compound concentration 1 uM, replicate 2
[7] = 24 h, 10 µM, compound concentration 10 uM, replicate 1
[8] = 24 h, 10 µM, compound concentration 10 uM, replicate 2
[9] = 48 h, 1 µM, compound concentration 1 uM, replicate 1
[10] = 48 h, 1 µM, compound concentration 1 uM, replicate 2
[11] = 48 h, 10 µM, compound concentration 10 uM, replicate 1
[12] = 48 h, 10 µM, compound concentration 10 uM, replicate 2

With Nc1nc(CC(=O)Nc2ccc(CCNC[C@H](O)c3ccccc3)cc2)cs1 [MIRABEGRON] as the compound, how does the “Population Apoptotic (%)” value [1] read?
The value was 86%.

And the “Population Fragmented Nuclei (%)” value [1]?
Its value is 24%.

And the “Population Healthy Nuclei (%)” value [1]?
The value was 62%.

And the “Population Hoechst High Intensity Objects (%)” value [1]?
Its value is 1%.

What about the “Population Membrane Permeable-Phenotype (%)” value [1] of the same compound?
The value was 6%.

What about the “Population Mitochondria Different-Phenotype (%)” value [1] of the same compound?
The value was 3%.

And the “Population Mitotic Cells (%)” value [1]?
The value was 13%.

What about the “Population Normal (%)” value [1] of the same compound?
The value was 98%.

And the “Population Pyknosed Nuclei (%)” value [1]?
Its value is 12%.

And the “Population Tubulin-Different-Phenotype (%)” value [1]?
The value was 4%.

And the “Total Cell Count” value [1]?
The value was 240.

And the “Population Apoptotic (%)” value [2]?
Its value is 100%.

What about the “Population Fragmented Nuclei (%)” value [2] of the same compound?
Its value is 13%.

And the “Population Healthy Nuclei (%)” value [2]?
The value was 74%.

And the “Population Hoechst High Intensity Objects (%)” value [2]?
Its value is 0%.

What about the “Population Membrane Permeable-Phenotype (%)” value [2] of the same compound?
Its value is 5%.

And the “Population Mitochondria Different-Phenotype (%)” value [2]?
Its value is 2%.

What about the “Population Mitotic Cells (%)” value [2] of the same compound?
Its value is 0%.

And the “Population Normal (%)” value [2]?
The value was 99%.

And the “Population Tubulin-Different-Phenotype (%)” value [2]?
Its value is 5%.

What about the “Total Cell Count” value [2] of the same compound?
The value was 107.

What about the “Population Apoptotic (%)” value [3] of the same compound?
The value was 86%.

What about the “Population Fragmented Nuclei (%)” value [3] of the same compound?
Its value is 18%.

And the “Population Healthy Nuclei (%)” value [3]?
Its value is 70%.

And the “Population Hoechst High Intensity Objects (%)” value [3]?
Its value is 1%.

And the “Population Membrane Permeable-Phenotype (%)” value [3]?
The value was 6%.

And the “Population Mitochondria Different-Phenotype (%)” value [3]?
Its value is 2%.

And the “Population Mitotic Cells (%)” value [3]?
Its value is 13%.

And the “Population Normal (%)” value [3]?
The value was 98%.

And the “Population Pyknosed Nuclei (%)” value [3]?
Its value is 11%.

What about the “Population Tubulin-Different-Phenotype (%)” value [3] of the same compound?
Its value is 4%.

And the “Total Cell Count” value [3]?
Its value is 319.

And the “Population Apoptotic (%)” value [4]?
Its value is 66%.

And the “Population Fragmented Nuclei (%)” value [4]?
Its value is 21%.

What about the “Population Healthy Nuclei (%)” value [4] of the same compound?
Its value is 71%.

What about the “Population Hoechst High Intensity Objects (%)” value [4] of the same compound?
Its value is 0%.

And the “Population Membrane Permeable-Phenotype (%)” value [4]?
The value was 7%.

What about the “Population Mitochondria Different-Phenotype (%)” value [4] of the same compound?
Its value is 3%.

What about the “Population Mitotic Cells (%)” value [4] of the same compound?
Its value is 33%.

And the “Population Normal (%)” value [4]?
The value was 99%.

And the “Population Pyknosed Nuclei (%)” value [4]?
Its value is 6%.

What about the “Population Tubulin-Different-Phenotype (%)” value [4] of the same compound?
Its value is 1%.

What about the “Total Cell Count” value [4] of the same compound?
The value was 136.

And the “Population Apoptotic (%)” value [5]?
Its value is 82%.

And the “Population Fragmented Nuclei (%)” value [5]?
Its value is 21%.

What about the “Population Healthy Nuclei (%)” value [5] of the same compound?
Its value is 70%.

What about the “Population Hoechst High Intensity Objects (%)” value [5] of the same compound?
Its value is 2%.

And the “Population Membrane Permeable-Phenotype (%)” value [5]?
The value was 4%.

What about the “Population Mitochondria Different-Phenotype (%)” value [5] of the same compound?
Its value is 2%.

And the “Population Mitotic Cells (%)” value [5]?
Its value is 17%.

And the “Population Normal (%)” value [5]?
Its value is 97%.

And the “Population Pyknosed Nuclei (%)” value [5]?
Its value is 8%.

And the “Population Tubulin-Different-Phenotype (%)” value [5]?
The value was 3%.

And the “Total Cell Count” value [5]?
The value was 289.

And the “Population Apoptotic (%)” value [6]?
Its value is 58%.

And the “Population Fragmented Nuclei (%)” value [6]?
The value was 11%.

And the “Population Healthy Nuclei (%)” value [6]?
The value was 79%.

And the “Population Hoechst High Intensity Objects (%)” value [6]?
Its value is 0%.

What about the “Population Membrane Permeable-Phenotype (%)” value [6] of the same compound?
The value was 9%.

And the “Population Mitochondria Different-Phenotype (%)” value [6]?
Its value is 3%.

What about the “Population Mitotic Cells (%)” value [6] of the same compound?
Its value is 41%.

And the “Population Normal (%)” value [6]?
The value was 99%.

And the “Population Pyknosed Nuclei (%)” value [6]?
Its value is 9%.

And the “Population Tubulin-Different-Phenotype (%)” value [6]?
Its value is 7%.

What about the “Total Cell Count” value [6] of the same compound?
The value was 125.

What about the “Population Apoptotic (%)” value [7] of the same compound?
The value was 86%.

What about the “Population Fragmented Nuclei (%)” value [7] of the same compound?
Its value is 17%.

What about the “Population Healthy Nuclei (%)” value [7] of the same compound?
The value was 75%.

And the “Population Hoechst High Intensity Objects (%)” value [7]?
The value was 1%.

And the “Population Membrane Permeable-Phenotype (%)” value [7]?
The value was 5%.

And the “Population Mitochondria Different-Phenotype (%)” value [7]?
Its value is 3%.

What about the “Population Mitotic Cells (%)” value [7] of the same compound?
Its value is 13%.

What about the “Population Normal (%)” value [7] of the same compound?
Its value is 98%.

And the “Population Pyknosed Nuclei (%)” value [7]?
The value was 7%.

What about the “Population Tubulin-Different-Phenotype (%)” value [7] of the same compound?
The value was 3%.

What about the “Total Cell Count” value [7] of the same compound?
The value was 405.

And the “Population Apoptotic (%)” value [8]?
The value was 76%.

What about the “Population Fragmented Nuclei (%)” value [8] of the same compound?
The value was 20%.

What about the “Population Healthy Nuclei (%)” value [8] of the same compound?
The value was 71%.

And the “Population Membrane Permeable-Phenotype (%)” value [8]?
The value was 9%.

What about the “Population Mitochondria Different-Phenotype (%)” value [8] of the same compound?
The value was 5%.

And the “Population Mitotic Cells (%)” value [8]?
The value was 23%.

What about the “Population Tubulin-Different-Phenotype (%)” value [8] of the same compound?
Its value is 4%.

And the “Total Cell Count” value [8]?
Its value is 167.

What about the “Population Apoptotic (%)” value [9] of the same compound?
The value was 84%.

And the “Population Fragmented Nuclei (%)” value [9]?
Its value is 17%.

And the “Population Healthy Nuclei (%)” value [9]?
Its value is 72%.

What about the “Population Hoechst High Intensity Objects (%)” value [9] of the same compound?
The value was 2%.

What about the “Population Membrane Permeable-Phenotype (%)” value [9] of the same compound?
Its value is 4%.

What about the “Population Mitochondria Different-Phenotype (%)” value [9] of the same compound?
The value was 3%.

And the “Population Mitotic Cells (%)” value [9]?
The value was 15%.

What about the “Population Normal (%)” value [9] of the same compound?
Its value is 97%.

What about the “Population Pyknosed Nuclei (%)” value [9] of the same compound?
Its value is 9%.

What about the “Population Tubulin-Different-Phenotype (%)” value [9] of the same compound?
The value was 3%.

What about the “Total Cell Count” value [9] of the same compound?
Its value is 394.

And the “Population Apoptotic (%)” value [10]?
The value was 78%.

And the “Population Fragmented Nuclei (%)” value [10]?
Its value is 12%.

What about the “Population Healthy Nuclei (%)” value [10] of the same compound?
The value was 74%.

What about the “Population Membrane Permeable-Phenotype (%)” value [10] of the same compound?
Its value is 8%.

What about the “Population Mitotic Cells (%)” value [10] of the same compound?
Its value is 21%.

And the “Population Pyknosed Nuclei (%)” value [10]?
Its value is 13%.

And the “Population Tubulin-Different-Phenotype (%)” value [10]?
Its value is 7%.

What about the “Total Cell Count” value [10] of the same compound?
The value was 179.

And the “Population Apoptotic (%)” value [11]?
Its value is 87%.

And the “Population Fragmented Nuclei (%)” value [11]?
The value was 14%.

And the “Population Healthy Nuclei (%)” value [11]?
The value was 74%.

What about the “Population Hoechst High Intensity Objects (%)” value [11] of the same compound?
The value was 2%.

What about the “Population Membrane Permeable-Phenotype (%)” value [11] of the same compound?
Its value is 5%.

What about the “Population Mitochondria Different-Phenotype (%)” value [11] of the same compound?
The value was 2%.

What about the “Population Mitotic Cells (%)” value [11] of the same compound?
Its value is 12%.

And the “Population Normal (%)” value [11]?
The value was 97%.

What about the “Population Pyknosed Nuclei (%)” value [11] of the same compound?
Its value is 10%.

And the “Population Tubulin-Different-Phenotype (%)” value [11]?
The value was 2%.

What about the “Total Cell Count” value [11] of the same compound?
Its value is 534.

And the “Population Apoptotic (%)” value [12]?
The value was 70%.

And the “Population Healthy Nuclei (%)” value [12]?
Its value is 78%.

What about the “Population Membrane Permeable-Phenotype (%)” value [12] of the same compound?
The value was 3%.

What about the “Population Mitochondria Different-Phenotype (%)” value [12] of the same compound?
The value was 3%.

And the “Population Mitotic Cells (%)” value [12]?
Its value is 29%.

And the “Population Pyknosed Nuclei (%)” value [12]?
The value was 7%.

And the “Population Tubulin-Different-Phenotype (%)” value [12]?
The value was 1%.

And the “Total Cell Count” value [12]?
The value was 232.
